Laboratory results: ChEMBL document CHEMBL3120143, “Use of 2'-spirocyclic ethers in HCV nucleoside design” (J Med Chem, 2014)
Calls of active or inactive are those of the source. The calls are words filed in the database; no cut-off is given here.

Experiments:
[1] = Cytotoxicity against human Lunet cells expressing ET subgenomic replicon after 4 days by Celltitre-Glo assay; assay type: cell-based
Method in brief: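 ET-Lunet replicon cells, 3000 cells/well, incubated 4 days with serially diluted compound; proliferation/viability by CellTiter-Glo luminescence; CC50 = concentration giving 50% inhibition, curve-fitted.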

[2] = system: Hepatitis C virus; experiment: Antiviral activity against HCV genotype 1b infected in human ET-Lunet cells assessed as inhibition of HCV RNA replication after 4 days by firefly luciferase reporter gene assay; assay type: functional, organism-based, Hepacivirus hominis; conditions: 96 h
Method in brief: (§1)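 ET-Lunet cells carrying genotype 1b replicon seeded at 3000 cells/well, exposed 4 days to serially diluted compound; HCV RNA replication read as firefly luciferase luminescence (Bright-Glo). EC50 taken as concentration giving 50% inhibition, from curve fitting.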

[3] = molecular target: RNA-directed RNA polymerase (Hepacivirus hominis, UniProt O39930, S282T); experiment: Inhibition of HCV genotype 1b recombinant NS5B RNA dependent RNA polymerase S282T mutant using IRES RNA as substrate after 30 mins by radioactive assay in presence of [alpha32p]UTP; design: species or system Hepatitis C virus subtype 1b
Sequence of RNA-directed RNA polymerase (O39930 entry or part of it S282T): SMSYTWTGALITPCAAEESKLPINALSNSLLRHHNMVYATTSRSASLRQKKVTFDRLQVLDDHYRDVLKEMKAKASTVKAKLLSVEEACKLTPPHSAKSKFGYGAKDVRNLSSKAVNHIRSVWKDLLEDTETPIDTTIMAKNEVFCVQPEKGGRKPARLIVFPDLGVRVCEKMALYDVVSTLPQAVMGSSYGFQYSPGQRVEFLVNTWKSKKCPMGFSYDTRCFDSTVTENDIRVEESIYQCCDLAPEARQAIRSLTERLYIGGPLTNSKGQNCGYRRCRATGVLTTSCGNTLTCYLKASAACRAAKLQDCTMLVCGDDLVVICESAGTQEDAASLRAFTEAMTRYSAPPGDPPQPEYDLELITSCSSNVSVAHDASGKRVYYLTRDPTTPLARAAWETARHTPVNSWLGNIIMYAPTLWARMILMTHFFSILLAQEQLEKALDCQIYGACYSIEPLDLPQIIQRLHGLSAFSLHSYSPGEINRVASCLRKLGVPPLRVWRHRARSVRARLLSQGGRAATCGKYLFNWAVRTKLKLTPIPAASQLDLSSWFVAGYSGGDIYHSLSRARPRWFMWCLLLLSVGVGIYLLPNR

[4] = Inhibition of HCV genotype 1b wild type recombinant NS5B RNA dependent RNA polymerase using IRES RNA as substrate after 30 mins by radioactive assay in presence of [alpha32p]UTP; design: species or system Hepatitis C virus subtype 1b
Method in brief: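 Recombinant genotype 1b NS5B (wild-type or S282T), 40 ng/μL, with 20 ng/μL genotype 1b (−) IRES RNA template. Mix holds 5 μM each of the four natural ribonucleotides plus [α-³²P]UTP, RNase inhibitor 1 unit/μL, 5 mM MgCl₂ and 2 mM DTT in 50 mM Hepes pH 7.5. Incubated at 27 °C for 30 min, then stopped with EDTA/NaCl/citrate. Radioactive RNA product quantified and IC50 fitted.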

[5] = system: Hepatitis C virus; experiment: Antiviral activity against HCV genotype 1b infected in human ET-Lunet cells assessed as inhibition of HCV RNA replication up to 100 uM after 4 days by firefly luciferase reporter gene assay; assay type: functional, organism-based; conditions: Hepacivirus hominis; method in brief: as §1

SMILES | CC50 at 96 h [1] | EC50 [2] | IC50 [3] | IC50 [4] | inhibition [5]
CCOC(=O)[C@H](C)N[P@](=O)(OC[C@H]1O[C@@H](n2cnc3c(OC)nc(N)nc32)[C@@]2(CCO2)[C@@H]1O)Oc1ccccc1 | > 20 µM | 0.86 µM |  |  | 
Nc1ccn([C@@H]2O[C@H](COP(=O)(O)OP(=O)(O)OP(=O)(O)O)[C@@H](O)[C@]23CCO3)c(=O)n1 |  |  | > 100 µM | 8.48 µM | 
COc1nc(N)nc2c1ncn2[C@@H]1O[C@H](CO[P@](=O)(N[C@@H](C)C(=O)OC2CCCC2)Oc2ccccc2)[C@@H](O)[C@]12CCO2 | > 20 µM | 0.67 µM |  |  | 
COC(=O)[C@H](C)NP(=O)(OC[C@H]1O[C@@H](n2ccc(=O)[nH]c2=O)[C@]2(CCO2)[C@@H]1O)Oc1ccccc1 (mixture of isomers) | > 100 µM | 28.5 µM |  |  | 
Nc1ccn([C@@H]2O[C@H](COP(=O)(O)OP(=O)(O)OP(=O)(O)O)[C@@H](O)[C@@]23CCO3)c(=O)n1 |  |  |  | > 100 µM | 
Nc1ccn([C@@H]2O[C@H](COP(=O)(O)OP(=O)(O)OP(=O)(O)O)[C@@H](O)[C@]23CCCO3)c(=O)n1 |  |  | > 100 µM | 45.3 µM | 
Nc1ccn([C@@H]2O[C@H](COP(=O)(O)OP(=O)(O)OP(=O)(O)O)[C@@H](O)[C@@]23CCCO3)c(=O)n1 |  |  |  | > 100 µM | 
Nc1ccn([C@@H]2O[C@H](CO)[C@@H](O)[C@@]23CCO3)c(=O)n1 | > 100 µM | > 100 µM |  |  | 
COc1nc(N)nc2c1ncn2[C@@H]1O[C@H](CO[P@@](=O)(N[C@@H](C)C(=O)OCC(C)C)Oc2ccccc2)[C@@H](O)[C@]12CCO2 | > 20 µM | 0.57 µM |  |  | 
O=c1ccn([C@@H]2O[C@H](COP(=O)(O)OP(=O)(O)OP(=O)(O)O)[C@@H](O)[C@]23CCO3)c(=O)[nH]1 |  |  | > 100 µM | 39.4 µM | 
COc1nc(N)nc2c1ncn2[C@@H]1O[C@H](CO[P@](=O)(N[C@@H](C)C(=O)OCc2ccccc2)Oc2ccccc2)[C@@H](O)[C@]12CCO2 | > 20 µM | 11.7 µM |  |  | 
O=c1ccn([C@@H]2O[C@H](COP(=O)(O)OP(=O)(O)OP(=O)(O)O)[C@@H](O)[C@@]23CCCO3)c(=O)[nH]1 |  |  |  | > 100 µM | 
CCCCOC(=O)[C@H](C)N[P@](=O)(OC[C@H]1O[C@@H](n2cnc3c(OC)nc(N)nc32)[C@@]2(CCO2)[C@@H]1O)Oc1ccccc1 | > 20 µM | 0.27 µM |  |  | 
COC(=O)[C@H](C)NP(=O)(OC[C@H]1O[C@@H](n2ccc(=O)[nH]c2=O)[C@]2(CCCO2)[C@@H]1O)Oc1ccccc1 (mixture of isomers) | > 100 µM | 20.6 µM |  |  | 
O=c1ccn([C@@H]2O[C@H](CO)[C@@H](O)[C@]23CCCO3)c(=O)[nH]1 | > 100 µM | > 100 µM |  |  | 
COC(=O)[C@H](C)NP(=O)(OC[C@H]1O[C@@H](n2ccc(=O)[nH]c2=O)[C@@]2(CCCO2)[C@@H]1O)Oc1ccccc1 (mixture of isomers) | > 100 µM | 28.3 µM |  |  | 
COc1nc(N)nc2c1ncn2[C@@H]1O[C@H](CO[P@](=O)(N[C@@H](C)C(=O)OC(C)C)Oc2ccccc2)[C@@H](O)[C@]12CCO2 | > 20 µM | 4.52 µM |  |  | 
O=c1ccn([C@@H]2O[C@H](CO)[C@@H](O)[C@]23CCO3)c(=O)[nH]1 | > 100 µM | > 100 µM |  |  | 
Nc1ccn([C@@H]2O[C@H](CO)[C@@H](O)[C@]23CCO3)c(=O)n1 | > 100 µM | 56.6 µM |  |  | 
CCCCOC(=O)[C@H](C)N[P@@](=O)(OC[C@H]1O[C@@H](n2cnc3c(OC)nc(N)nc32)[C@@]2(CCO2)[C@@H]1O)Oc1ccccc1 | > 20 µM | 3.1 µM |  |  | 

SMILES | CC50 at 96 h [1] | EC50 [2] | IC50 [3] | IC50 [4] | inhibition [5]
COc1nc(N)nc2c1ncn2[C@@H]1O[C@H](COP(=O)(N[C@@H](C)C(=O)OCC(C)(C)C)Oc2cccc3ccccc23)[C@@H](O)[C@]12CCO2 (mixture of isomers) | > 20 µM | 0.31 µM |  |  | 
COC(=O)[C@H](C)NP(=O)(OC[C@H]1O[C@@H](n2cnc3c(OC)nc(N)nc32)[C@@]2(CCO2)[C@@H]1O)Oc1ccccc1 (mixture of isomers) | > 20 µM | 7.16 µM |  |  | 
COc1nc(N)nc2c1ncn2[C@@H]1O[C@H](CO)[C@@H](O)[C@]12CCO2 |  |  |  |  | inactive
COC(=O)[C@H](C)NP(=O)(OC[C@H]1O[C@@H](n2ccc(=O)[nH]c2=O)[C@@]2(CCO2)[C@@H]1O)Oc1ccccc1 (mixture of isomers) | > 100 µM | 16.7 µM |  |  | 
COc1nc(N)nc2c1ncn2[C@@H]1O[C@H](CO[P@@](=O)(N[C@@H](C)C(=O)OCc2ccccc2)Oc2ccccc2)[C@@H](O)[C@]12CCO2 | > 20 µM | 8.65 µM |  |  | 
COc1nc(N)nc2c1ncn2[C@@H]1O[C@H](COP(=O)(O)OP(=O)(O)OP(=O)(O)O)[C@@H](O)[C@@]1(C)F |  |  | 5.31 µM | 4.2 µM | 
COc1nc(N)nc2c1ncn2[C@@H]1O[C@H](CO[P@](=O)(N[C@@H](C)C(=O)OCC(C)C)Oc2ccccc2)[C@@H](O)[C@]12CCO2 | > 20 µM | 4.42 µM |  |  | 
Nc1ccn([C@@H]2O[C@H](CO)[C@@H](O)[C@@]23CCCO3)c(=O)n1 | > 100 µM | > 100 µM |  |  | 
O=c1ccn([C@@H]2O[C@H](CO)[C@@H](O)[C@@]23CCO3)c(=O)[nH]1 | > 100 µM | > 100 µM |  |  | 
Nc1nc2c(ncn2[C@@H]2O[C@H](COP(=O)(O)OP(=O)(O)OP(=O)(O)O)[C@@H](O)[C@]23CCO3)c(=O)[nH]1 |  |  | 10.4 µM | 9.5 µM | 
CC(C)OC(=O)[C@H](C)NP(=O)(OC[C@H]1O[C@@H](n2ccc(N)nc2=O)[C@@]2(CCO2)[C@@H]1O)Oc1ccccc1 (stereo partly drawn) | > 100 µM | 16.7 µM |  |  | 
COc1nc(N)nc2c1ncn2[C@@H]1O[C@H](CO[P@@](=O)(N[C@@H](C)C(=O)OC2CCCC2)Oc2ccccc2)[C@@H](O)[C@]12CCO2 | > 20 µM | 0.45 µM |  |  | 
Nc1ccn([C@@H]2O[C@H](CO)[C@@H](O)[C@]23CCCO3)c(=O)n1 | > 100 µM | > 100 µM |  |  | 
C[C@@]1(F)[C@H](O)[C@@H](CO)O[C@H]1n1ccc(N)nc1=O |  |  | 56.7 µM | 8.41 µM | 
COc1nc(N)nc2c1ncn2[C@@H]1O[C@H](CO[P@@](=O)(N[C@@H](C)C(=O)OC(C)C)Oc2ccccc2)[C@@H](O)[C@]12CCO2 | > 20 µM | 0.0045 µM |  |  | 
COc1nc(N)nc2c1ncn2[C@@H]1O[C@H](CO[P@@](=O)(N[C@@H](C)C(=O)OCC(C)(C)C)Oc2ccccc2)[C@@H](O)[C@]12CCO2 | > 20 µM | 1.02 µM |  |  | 
COc1nc(N)nc2c1ncn2[C@@H]1O[C@H](CO[P@](=O)(N[C@@H](C)C(=O)OCC(C)(C)C)Oc2ccccc2)[C@@H](O)[C@]12CCO2 | > 20 µM | 9.31 µM |  |  | 
O=c1ccn([C@@H]2O[C@H](CO)[C@@H](O)[C@@]23CCCO3)c(=O)[nH]1 | > 100 µM | 14.9 µM |  |  | 
Nc1nc2c(ncn2[C@@H]2O[C@H](CO)[C@@H](O)[C@]23CCO3)c(=O)[nH]1 |  |  |  |  | inactive
